Measurements published in ChEMBL document CHEMBL4033782, “Structural Modification of Natural Product Tanshinone I Leading to Discovery of Novel Nitrogen-Enriched Derivatives with Enhanced Anticancer Profile and Improved Drug-like Properties” (J Med Chem, 2018).
pIC50: −log10 of the molar value. ≈ marks a conversion by molar mass, not a printed value. Calls of active or inactive are those of the source. No cut-off for these calls is given here.

Key:
[1] = Antiproliferative activity against human KB/VCR cells after 72 hrs by sulforhodamine B assay; assay type: functional, cell-based
How it was run: (§1)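 Cells grown in ATCC-specified medium with 10% heat-inactivated FBS, penicillin/streptomycin and 10 mM Hepes, at 37 °C under 5% CO2. Seeded, cultured overnight, then exposed to gradient concentrations for 72 h. Growth read by SRB staining; inhibition % = [1−(A450 treated/A450 control)]×100. IC50 obtained by the Logit method from independent experiments.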

KB = test: Antiproliferative activity against human KB cells after 72 hrs by sulforhodamine B assay; assay type: functional, cell-based; how it was run: as §1
[2] = Aqueous solubility of the compound in pH 7.5 Tris buffer after 24 hrs by HPLC method; assay type: physicochemical
Liver [3] = test: Intrinsic clearance in mouse liver microsomes assessed per mg protein up to 60 mins by LC-MS/MS analysis; assay type: ADME, microsome; conditions: 1 h
How it was run: (§2)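 Compound at 0.1 μM final (0.01% DMSO, 0.005% BSA) incubated at 37 °C with human, rat or mouse liver microsomes (0.33 mg/mL protein) in 0.1 M Tris/HCl pH 7.4, with 5 mM MgCl2 and 1 mM NADPH. Samples taken at 0, 7, 17, 30 and 60 min, quenched by methanol precipitation, centrifuged, and parent measured by LC-MS/MS. T1/2 and Clint derived.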

[4] = Half life in human liver microsomes at 0.1 uM up to 60 mins by LC-MS/MS analysis; assay type: ADME, microsome; how it was run: as §2
Liver [5] = test: Intrinsic clearance in human liver microsomes assessed as per mg protein up to 60 mins by LC-MS/MS analysis; assay type: ADME, microsome; conditions: 1 h; how it was run: as §2
[6] = Half life in rat liver microsomes at 0.1 uM up to 60 mins by LC-MS/MS analysis; assay type: ADME, microsome; how it was run: as §2
Liver [7] = test: Intrinsic clearance in rat liver microsomes assessed per mg protein up to 60 mins by LC-MS/MS analysis; assay type: ADME, microsome; conditions: 1 h
How it was run: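 Liver microsomes (0.33 mg/mL protein) in 0.1 M Tris/HCl pH 7.4 with 5 mM MgCl2, 1 mM NADPH, compound at 0.1 μM final (0.01% DMSO, 0.005% BSA), 37 °C; samples at 0, 7, 17, 30, 60 min quenched in methanol, centrifuged, LC-MS/MS; T1/2 and Clint per g protein derived.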

[8] = Half life in mouse liver microsomes at 0.1 uM up to 60 mins by LC-MS/MS analysis; assay type: ADME, microsome; conditions: liver microsomes; how it was run: as §2
HCT-116 [9] = test: Induction of apoptosis in human HCT116 cells pretreated with Z-VAD-FMK pan-caspase inhibitor for 1 hr assessed as activation of caspase 3/7 at 1.0 to 4.0 uM after 24 hrs by Caspase-Glo 3/7 assay
HCT-116 [10] = test: Induction of apoptosis in human HCT116 cells after 48 hrs by Annexin V-FITC/propidium iodide staining-based FACS analysis; assay type: functional, cell-based
HCT-116 [11] = test: Induction of apoptosis in human HCT116 cells pretreated with Z-VAD-FMK pan-caspase inhibitor for 1 hr assessed as cleavage of PARP at 0.5 to 2 uM after 48 hrs by Western blot analysis; assay type: functional, cell-based
How it was run: (§3)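 HCT116 cells, with or without a 1 h pretreatment with 20 μM Z-VAD-FMK, exposed for 48 h. Lysed on ice in Hepes/NaCl/Triton X-100 buffer with protease/phosphatase inhibitors and clarified at 12,000×g. Equal protein run by SDS-PAGE, blotted to nitrocellulose, probed overnight at 4 °C for PARP, caspase 3, caspase 7 and β-actin. HRP secondaries, ECL detection.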

HCT-116 [12] = test: Induction of apoptosis in human HCT116 cells pretreated with Z-VAD-FMK pan-caspase inhibitor for 1 hr assessed as activation of caspase 3/7 at 0.5 to 2 uM after 48 hrs by Western blot analysis; assay type: functional, cell-based; how it was run: as §3
HCT-116 [13] = test: Antitumor activity against human HCT116 cells xenografted in BALB/C nude mouse assessed as tumor growth inhibition at 10 mg/kg, iv once daily for 14 days starting on day 14 post tumor implantation measured on day 32; assay type: functional, organism-based
How it was run: (§4)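 BALB/c nude male mice (18–20 g) implanted subcutaneously in the right axilla with HCT116 cells. Dosing began once tumors exceeded 100 mm³ (day 14). Test agent given 10 mg/kg i.v. or 30 mg/kg i.p. daily for 14 days; 5-FU 15 mg/kg as reference. Vehicle 1% DMSO in sterile saline; 6 mice per treated group, 10 per control. Relative tumor volume and body weight tracked.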

HCT-116 [14] = test: Induction of apoptosis in human HCT116 cells assessed as activation of caspase 3/7 after 48 hrs by Western blot analysis; assay type: functional, cell-based; how it was run: as §3
HCT-116 [15] = test: Antitumor activity against human HCT116 cells xenografted in BALB/C nude mouse assessed as tumor growth inhibition at 30 mg/kg, ip once daily for 14 days starting on day 14 post tumor implantation measured on day 32; assay type: functional, organism-based; how it was run: as §4
HCT-116 [16] = test: Induction of apoptosis in human HCT116 cells assessed as activation of caspase 3/7 at 1.0 to 4.0 uM after 24 hrs by Caspase-Glo 3/7 assay
HCT-116 [17] = test: Induction of apoptosis in human HCT116 cells assessed as cleavage of PARP after 48 hrs by Western blot analysis; assay type: functional, cell-based; how it was run: as §3

| SMILES | pIC50 (KB) | pIC50 [1] | also measured |
| --- | --- | --- | --- |
| Cc1cc2c(o1)-c1c(c3ccccc3c(=O)n1CCCN1CCC(N3CCOCC3)CC1)C(=O)C2=O | 6.47 | 5.76 |  |
| Cc1cccc2c3c(ccc12)-c1occ(CN2CCC(=O)CC2)c1C(=O)C3=O | 5.01 | 5.32 |  |
| Cc1cccc2c3c(ccc12)-c1occ(CN(C)C)c1C(=O)C3=O.Cl |  |  | solubility at 24 h [2]: 8030 µg/mL |
| COC1C2=C(OC1(C)C)c1ccc3c(C)cccc3c1C(=O)C2=O (stereo not drawn) | 5.66 | 5.69 |  |
| COc1ccc(OC)c(NC2C3=C(OC2(C)C)c2ccc4c(C)cccc4c2C(=O)C3=O)c1 (stereo not drawn) | < 4.70 | < 4.70 |  |
| Cc1cccc2c3c(ccc12)-c1occ(CO)c1C(=O)C3=O | 5.49 | 5.53 |  |
| Cc1cccc2c3c(ccc12)-c1occ(CN2CCO[C@H](CO)C2)c1C(=O)C3=O | 5.30 | 5.62 |  |
| Cc1cccc2c3c(ccc12)C1=C(C(=O)C3=O)C(Nc2ccc(F)c([N+](=O)[O-])c2)C(C)(C)O1 (stereo not drawn) | < 4.70 | < 4.70 |  |
| Cc1cccc2c3c(ccc12)-c1occ(CN(C)C)c1C(=O)C3=O | 5.95 | 6.29 | intrinsic clearance (Liver [3]): 51.6 mL/min/g; half-life at 0.1 µM [4]: 501 min; intrinsic clearance (Liver [5]): 4.19 mL/min/g; half-life at 0.1 µM [6]: 22.7 min; intrinsic clearance (Liver [7]): 92.7 mL/min/g; half-life at 0.1 µM [8]: 40.7 min |
| Cc1cccc2c3c(ccc12)-c1occ(CN2CCC(N(C)C)CC2)c1C(=O)C3=O | 5.42 | 5.42 |  |
| Cc1cc2c(o1)-c1c(c3ccccc3c(=O)n1CCCCCN(C)C)C(=O)C2=O | 4.86 | 5.29 |  |
| Cc1cc2c(o1)-c1c(c3ccccc3c(=O)n1CCCN1CCN(C)CC1)C(=O)C2=O | 4.98 | 5.45 |  |
| Cc1cc2c(o1)-c1c(c3ccccc3c(=O)n1CCO)C(=O)C2=O | < 4.70 | < 4.70 |  |
| Cc1cc2c(o1)-c1nc(OCCO)c3ccccc3c1C(=O)C2=O | < 4.70 | < 4.70 |  |
| Cc1cc2c(o1)-c1nc(OCCCCCN(C)C)c3ccccc3c1C(=O)C2=O | 4.82 | 5.70 |  |
| Cc1cc2c(o1)-c1nc(OCCCCN(C)C)c3ccccc3c1C(=O)C2=O | < 4.70 | < 4.70 |  |
| Cc1cccc2c3c(ccc12)-c1occ(CN(CCCl)CCCl)c1C(=O)C3=O | 5.03 | 4.96 |  |
| Cc1cccc2c3c(ccc12)-c1occ(CN2CCN(C)CC2)c1C(=O)C3=O | 5.28 | 4.88 |  |
| CCN(CC)CCCn1c2c(c3ccccc3c1=O)C(=O)C(=O)c1cc(C)oc1-2.Cl |  |  | solubility at 24 h [2]: > 80000 µg/mL |
| Cc1cccc2c3c(ccc12)-c1occ(CN2CCN(CCO)CC2)c1C(=O)C3=O | 5.57 | 5.36 |  |
| Cc1cccc2c3c(ccc12)-c1occ(CN(CCO)CCO)c1C(=O)C3=O | 5.79 | 5.84 |  |
| CC[C@]1(O)C[C@H]2CN(CCc3c([nH]c4ccccc34)[C@@](C(=O)OC)(c3cc4c(cc3OC)N(C=O)[C@H]3[C@@](O)(C(=O)OC)[C@H](OC(C)=O)[C@]5(CC)C=CCN6CC[C@]43[C@@H]65)C2)C1 [VINCRISTINE] | 9.14 | 6.45 |  |
| CCN(CC)CCCn1c2c(c3ccccc3c1=O)C(=O)C(=O)c1cc(C)oc1-2 |  |  | Activity (HCT-116 [9]): inactive; Activity (HCT-116 [10]): Dose-dependent effect; Activity (HCT-116 [11]): inactive; Activity (HCT-116 [12]): inactive; TGI (HCT-116 [13]): Active; Activity (HCT-116 [14]): Dose-dependent effect; TGI (HCT-116 [15]): Active; Activity (HCT-116 [16]): Active; Activity (HCT-116 [17]): Dose-dependent effect |
| Cc1cccc2c3c(ccc12)C1=C(CC(C)(C)O1)C(=O)C3=O | 5.58 | 5.63 |  |

Now from value to molecule, other results behind:

| pIC50 (KB) | SMILES | pIC50 [1] | also measured |
| --- | --- | --- | --- |
| 5.64 | Cc1cc2c(o1)-c1c(c3ccccc3c(=O)n1CCCN1CCOCC1)C(=O)C2=O | 5.81 |  |
| 5.80 | Cc1cccc2c3c(ccc12)-c1occ(CN2CCCC2)c1C(=O)C3=O | 5.75 |  |
| 5.42 | Cc1cc2c(o1)-c1nc(OCCOCCN(C)C)c3ccccc3c1C(=O)C2=O | 5.78 |  |
| 5.58 | Cc1cccc2c3c(ccc12)-c1occ(CN2CC[C@H](N(C)C)C2)c1C(=O)C3=O | 5.77 |  |
| 5.79 | Cc1cccc2c3c(ccc12)C1=C(C(=O)C3=O)C(O)C(C)(C)O1 (stereo not drawn) | 5.91 | intrinsic clearance (Liver [3]): 83.1 mL/min/g; solubility at 24 h [2]: 90 µg/mL (≈ 292 µM); half-life at 0.1 µM [4]: 57.1 min; intrinsic clearance (Liver [5]): 36.8 mL/min/g; half-life at 0.1 µM [6]: 20.2 min; intrinsic clearance (Liver [7]): 104 mL/min/g; half-life at 0.1 µM [8]: 25.3 min |
| 5.47 | Cc1cc2c(o1)-c1c(c3ccccc3c(=O)n1CCCN1CCCC1)C(=O)C2=O | 5.58 |  |
| 5.81 | Cc1cccc2c3c(ccc12)-c1occ(CN2CCC(O)CC2)c1C(=O)C3=O | 5.95 |  |
| 6.15 | Cc1cc2c(o1)-c1c(c3ccccc3c(=O)n1CCCN(C)C)C(=O)C2=O | 6.04 |  |
| 5.39 | Cc1cc2c(o1)-c1c(c3ccccc3c(=O)n1CCCCN(C)C)C(=O)C2=O | 5.61 |  |
| 4.76 | Cc1cc2c(o1)-c1c(c3ccccc3c(=O)n1CCCn1ccnc1)C(=O)C2=O | 5.00 |  |
| 5.90 | Cc1cccc2c3c(ccc12)-c1occ(CN2CCC(CO)C2)c1C(=O)C3=O (stereo not drawn) | 6.04 |  |
| 5.95 | Cc1cc2c(o1)-c1c(c3ccccc3c(=O)n1CCCN1CCCCC1)C(=O)C2=O | 5.82 |  |
| 5.82 | Cc1cccc2c3c(ccc12)-c1occ(CN(C)CCO)c1C(=O)C3=O | 5.99 |  |
| 5.09 | CON(C)Cc1coc2c1C(=O)C(=O)c1c-2ccc2c(C)cccc12 | 5.24 |  |
| < 4.70 | Cc1cccc2c3c(ccc12)-c1occ(CN2CCOCC2)c1C(=O)C3=O | < 4.70 |  |
| 6.06 | Cc1cc2c(o1)-c1c(c3ccccc3c(=O)n1CCCN1CCC(CCO)CC1)C(=O)C2=O | 5.83 |  |
